Laboratory results published in PMC5955769 (ACS chemical neuroscience, 2018).

Experiments:
Nrf2 = assay: Neh2-luc SH-SY5Y cell-based reporter; conditions: for Nrf2 activity in Neh2-luciferase reporter assay (library screen): IRSF SMART library screen
Method in brief: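 Luciferase reporter in SH-SY5Y cells carrying the Nrf2 Neh2 fusion (Neh2-luc). It is used to find agents that directly stabilize the Nrf2 transcription factor. Run as a screen of an approved and preclinical drug library, and as concentration-response testing of selected compounds. TBHQ was the reference Nrf2 activator.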

HIF-1α = assay: ODD-luc SH-SY5Y cell reporter; format: cell-based; conditions: SH-SY5Y cells
Method in brief: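 HIF-1α ODD-luciferase reporter in SH-SY5Y cells, run as concentration-response testing. The PHD inhibitor FG-4592 served as the HIF-activating control.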

SMILES | Nrf2 (Neh2-luc) fold activation (Nrf2; SH-SY5Y cells, fold increase in luminescence relative to vehicle control) | Nrf2 activity in Neh2-luciferase reporter assay (library screen) (Nrf2) | HIF-1α (ODD-luc) fold activation (HIF-1α)
CC1(C)CNc2ccccc21 [3,3-dimethylindoline (III)] | 1.8 fold |  | 
O=C(CCCCCCC(=O)Nc1ccccc1)NO [SAHA] |  | Nrf2 hits | 
CC(/C=C/C(=O)NO)=C\[C@@H](C)C(=O)c1ccc(N(C)C)cc1 [TSA] |  | Nrf2 hits | 
Nc1ccccc1NC(=O)c1ccc(CNC(=O)OCc2cccnc2)cc1 [entinostat] |  | completely inactive | 
O=C(/C=C/C#Cc1cccc(NS(=O)(=O)c2ccccc2)c1)NO [oxamflatin] |  | Nrf2 hits | 
CC(=O)Nc1ccc(C(=O)Nc2ccccc2N)cc1 [tacedinaline] |  | inactive | 
CN1CCc2c(c3ccccc3n2Cc2ccc(C(=O)NO)cc2)C1 [tubastatin] |  | Nrf2 hits | 2.4 fold
